ChEMBL document CHEMBL1134598, “Synthesis, ionotropic glutamate receptor binding affinity, and structure-activity relationships of a new set of 4,5-dihydro-8-heteroaryl-4-oxo-1,2,4-triazolo[1,5-a]quinoxaline-2-carboxylates analogues of TQX-173” (J Med Chem, 2001)

Key:
[1] = molecular target: T1, Glutamate NMDA receptor (Rattus norvegicus) (UniProt P35439+Q00959+Q00960+Q00961+Q62645+Q8VHN2+Q9R1M7); assay: Inhibition of [3H]- glycine binding to NMDA receptor of rat membrane; parameters: concentration or dose not given beside the values; conditions: concentration not given here
How it was run: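 Rat cortical synaptic membranes, [3H]glycine at 10 nM (KD 75 nM under these conditions). Compounds from 1 mM stock in 50% DMSO, diluted in buffer; four to six concentrations in triplicate, three or four displacement curves. IC50 converted to Ki by Cheng-Prusoff.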

[2] = molecular target: Glutamate receptor ionotropic, AMPA (Rattus norvegicus, UniProt P19490+P19491+P19492+P19493); assay: Binding affinity at ionotropic glutamate receptor AMPA in rat cortical membranes [3H]AMPA displacement.; type: cell membranes
[3] = molecular target: Glutamate receptor ionotropic, AMPA (Mus musculus, UniProt P23818+P23819+Q9Z2W8+Q9Z2W9); assay: Antagonism at ionotropic glutamate receptor AMPA in mouse cortical wedge preparation; type: functional
How it was run: (§1)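 Mouse cortical wedges perfused with Mg2+-free medium; AMPA (5 µM) applied for 2 min every 15 min until control peaks stabilised, then continuous superfusion with antagonist while agonist applications continued. IC50 from depolarization peaks with agonist plus antagonist compared with control peaks; four separate determinations.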

[4] = molecular target: T1, Glutamate NMDA receptor (Rattus norvegicus); assay: Percent inhibition of stimulated [3H](+)-MK-801 binding against N-methyl-D-aspartate glutamate receptor; type: protein-complex assay; conditions: concentration not given here
How it was run: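 Rat cortical membranes washed in 5 mM Tris-HCl pH 7.4 containing 0.08% Triton X-100, then put through further resuspension/centrifugation cycles. Incubation for 120 min at room temperature with 2.5 nM [3H]-(+)-MK-801, 10 µM glutamate and 0.1 µM glycine. Percent inhibition of specific binding at 100 µM; three or four determinations in triplicate.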

[5] = Inhibition of specific binding of [3H]KA against iGluRs
[6] = Antagonism at NMDA receptor in mouse cortical wedge preparation expressed as concentration that inhibits by 50% depolarizations induced by 5 uM NMDA
Glutamate NMDA receptor [7] = assay: Ability to displace [3H]glycine from NMDA receptor in rat corticaln membranes; type: cell membranes
[8] = Antagonism at NMDA receptor in mouse cortical wedge preparation expressed as concentration that inhibits by 50% depolarizations induced by 5 uM AMPA; type: functional; conditions: in the assay text read “5 uM NMDA” for “5 uM AMPA”
How it was run: as §1, with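 “cortical wedges, gray matter” for “cortical wedges”, “Mg2+-free medium. Agonists (5 µM” for “Mg2+-free medium;”, “AMPA or 5 µM NMDA)” for “AMPA (5 µM)”, “compared to” for “compared with”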

[9] = molecular target: Glutamate receptor ionotropic, kainate; assay: Inhibition of [3H]KA binding to kainate receptor of rat brain membranes; type: cell membranes, Membrane
Glutamate NMDA receptor [10] = assay: Inhibition of [3H]-(+)-MK-801 binding to NMDA receptor ion-channel complex of rat cortical memembranes; type: protein-complex assay
How it was run: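 Rat cortical membranes washed in 5 mM Tris-HCl pH 7.4 with 0.08% Triton X-100, 0.2-0.3 mg protein/tube. Incubated with 2.5 nM [3H]-(+)-MK-801, 10 µM glutamate and 0.1 µM glycine at room temperature for 120 min. IC50 or % inhibition at 100 µM; three or four determinations in triplicate.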

[11] = molecular target: Glutamate receptor ionotropic, kainate (Rattus norvegicus) (UniProt P22756+Q01812+P42260+P42264+Q63273); assay: Inhibition of [3H]KA binding to kainate receptor in rat brain membranes; type: cell membranes; parameters: concentration or dose not given beside the values; conditions: concentration not given here
How it was run: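 Rat membranes resuspended at 0.5 mg protein/mL in 0.05 M Tris-citrate pH 7.4, preincubated 37 °C for 30 min, washed three times in ice-cold buffer. Incubated on ice for 60 min with 5 nM [3H]kainate and test compound. Nonspecific binding defined with 1 mM glutamate. Bound ligand recovered by GF/C filtration. Single-point inhibition measured at 100 µM.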

[12] = molecular target: Glutamate receptor ionotropic, kainate; assay: Inhibition of specific binding of [3H]KA at kainate receptor in rat brain membranes; type: cell membranes
How it was run: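 Membranes preincubated at 37 °C for 30 min in 0.05 M Tris-citrate pH 7.4, then washed; 0.2-0.3 mg protein with 5 nM [3H]kainate on ice for 60 min. Nonspecific binding defined with 1 mM glutamate; bound ligand separated by glass-fibre filtration.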

Glutamate NMDA receptor [13] = assay: Ability to displace [3H]glycine from NMDA receptor in rat cortical membranes; type: cell membranes
How it was run: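 Rat cortical synaptic membranes; [3H]glycine at 10 nM (KD 75 nM under these conditions). Test compound from 1 mM stock in 50% DMSO, diluted in buffer; four to six concentrations in triplicate, three or four displacement curves. IC50 by curve fitting, converted to Ki by Cheng-Prusoff.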

SMILES	inhibition [1]	Ki [2]	IC50 [9]	inhibition [11]	further results
O=C(O)c1nc2c(O)nc3cc(Cl)c(-n4cncn4)cc3n2n1	35%	3.7 µM			IC50 [3]: 12 µM; inhibition [4]: 30%; IC50 [5]: 48 µM; IC50 [6]: 350 µM
O=C(O)c1cc(O)c2c(Cl)cc(Cl)cc2n1					Ki (Glutamate NMDA receptor [7]): 0.09 µM; IC50 [8]: 4.7 µM
Nc1cc2c(cc1Cl)nc(O)c1nc(C(=O)O)nn12		4.9 µM	22.4 µM		Ki (Glutamate NMDA receptor [7]): 3.6 µM; IC50 (Glutamate NMDA receptor [10]): 5.6 µM
O=C(O)c1nc2c(O)nc3cc(Cl)c(-n4cccc4)cc3n2n1		0.86 µM	36 µM		IC50 [3]: 3 µM; Ki (Glutamate NMDA receptor [13]): 0.86 µM; IC50 (Glutamate NMDA receptor [10]): 11.7 µM; IC50 [6]: 52 µM
O=C(O)c1nc2c(O)nc3cc(Cl)c([N+](=O)[O-])cc3n2n1					Ki [12]: 2.2 µM; IC50 (Glutamate NMDA receptor [10]): 17.8 µM
NS(=O)(=O)c1cccc2c1c([N+](=O)[O-])cc1nc(O)c(O)nc12 [NBQX]	3%				IC50 (Glutamate NMDA receptor [10]): 0.2 µM
O=Cc1ccn(-c2cc3c(cc2Cl)nc(O)c2nc(C(=O)O)nn23)c1		0.53 µM	8.9 µM		IC50 [3]: 1.2 µM; Ki (Glutamate NMDA receptor [13]): 28 µM; IC50 [8]: 23 µM; IC50 (Glutamate NMDA receptor [10]): 43 µM
O=C(O)c1nc2c(O)nc3cc(-n4cnnc4)ccc3n2n1	0%	4.3 µM		44%	
O=C(O)c1nc2c(O)nc3cc(Cl)c(-n4cnnc4)cc3n2n1 [TQX-173]					IC50 [3]: 2.3 µM; Ki (Glutamate NMDA receptor [7]): 33.5 µM; IC50 [8]: 46 µM; IC50 (Glutamate NMDA receptor [10]): 68 µM
O=C(O)c1nc2c(=O)[nH]c3cc(Cl)c(-n4cccn4)cc3n2n1		4.3 µM	20 µM		IC50 [3]: 3 µM; Ki (Glutamate NMDA receptor [7]): 5.3 µM; IC50 (Glutamate NMDA receptor [10]): 16.8 µM; IC50 [6]: 150 µM
CCOC(=O)c1nc2c(=O)[nH]c3cc(Cl)c(N)cc3n2n1		20.4 µM	84 µM		Ki (Glutamate NMDA receptor [7]): 4.8 µM
O=C(O)c1nc2c(O)nc3cc(Cl)c(-n4ccnc4)cc3n2n1	45%				inhibition [4]: 45%
O=C(O)c1nc2c(O)nc3ccc(-n4cnnc4)cc3n2n1	0%	17.2 µM	90 µM		inhibition [4]: 20%

Second part, led by results:

inhibition [1]	Ki [2]	IC50 [9]	inhibition [11]	SMILES	further results
16%				CCOC(=O)c1nc2c(O)nc3ccc(N)cc3n2n1	
35%				CCOC(=O)c1nc2c(O)nc3ccc([N+](=O)[O-])cc3n2n1	
15%				CCOC(=O)c1nc2c(O)nc3cc(Cl)c(-n4cnnc4)cc3n2n1	
			16%	O=C(O)c1nc2c(O)nc3ccc([N+](=O)[O-])cc3n2n1	Ki (Glutamate NMDA receptor [7]): 79.4 µM
0%			20%	CCOC(=O)c1nc2c(O)nc3ccc(-n4cnnc4)cc3n2n1	
28%	17.2 µM		29%	CCOC(=O)c1nc2c(O)nc3cc(Cl)c(-n4cncn4)cc3n2n1	
	18.4 µM		7%	CCOC(=O)c1nc2c(O)nc3cc(Cl)c(-n4cccc4)cc3n2n1	Ki [12]: 23 µM
39%				CCOC(=O)c1nc2c(O)nc3cc(Cl)c(-n4ccnc4)cc3n2n1	
			20%	CCOC(=O)c1nc2c(O)nc3cc(Cl)c(-n4cccn4)cc3n2n1	Ki [12]: 7.1 µM
8%	10.1 µM		35%	CCOC(=O)c1nc2c(O)nc3cc(-n4cnnc4)ccc3n2n1	
10.2%	47 µM		35%	CCOC(=O)c1nc2c(O)nc3cc(Cl)c([N+](=O)[O-])cc3n2n1	
	1.9 µM	88 µM		CCOC(=O)c1nc2c(O)nc3cc(Cl)c(-n4ccc(C=O)c4)cc3n2n1	Ki (Glutamate NMDA receptor [13]): 19 µM
35%	44 µM	81 µM		Nc1ccc2nc(O)c3nc(C(=O)O)nn3c2c1	
